The record followed here is ChEMBL document CHEMBL5512625, “Design, synthesis, and biological evaluation of first-in-class indomethacin-based PROTACs degrading SARS-CoV-2 main protease and with broad-spectrum antiviral activity” (Eur J Med Chem, 2024).

By DC50 is commonly meant the midpoint of the concentration-degradation curve.

What all share (format): cell-based
Assay [1] concerns the target T1, von Hippel-Lindau disease tumor suppressor-SARS-Cov-2 polyprotein (Severe acute respiratory syndrome coronavirus 2) (UniProt P40337+P0DTD1). Briefly: PROTAC activity at human VHL/FLAG-nsp4-tagged SARS CoV-2 MPro overexpressed in HEK293T cells assessed as protein degradation at 25 uM pretreated for 2 hrs followed by viral protein transfection measured after 24 hrs by Western blot analysis. The following applies: time 26.0 hrs. The essentials: (§1)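 293T cells pretreated 2 h with compound (1–25 µM) or 0.1% DMSO, then transfected with FLAG-nsp4-Mpro plasmid and kept 24 h with compound. Western blot for Mpro with β-actin loading control. Densitometry from 2–3 independent experiments; DC50 by nonlinear regression, plus % degradation at the top concentration.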

Assay [2] addresses T1, von Hippel-Lindau disease tumor suppressor-SARS-Cov-2 polyprotein (Severe acute respiratory syndrome coronavirus 2). Nature of the assay: PROTAC activity at human VHL/FLAG-nsp4-tagged SARS CoV-2 MPro overexpressed in HEK293T cells assessed as protein degradation at 25 uM pretreated for 2 hrs followed by viral protein transfection measured after 24 hrs in presence of VH298 by Western blot analysis. The following applies: time 26.0 hrs. The essentials: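 293T cells pretreated with compound at 25 µM, with or without 50 µM VHL inhibitor VH298. Cells then transfected to express FLAG-nsp4-Mpro and collected 24 h post-transfection. Mpro detected by Western blot, β-actin as loading control.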
(In general: A western blot detects proteins with antibodies after separation by electrophoresis.)

In assay [3] the target is Replicase polyprotein 1ab (Severe acute respiratory syndrome coronavirus 2) (UniProt P0DTD1). Briefly: Effect on catalytic activity of FLAG-nsp4-tagged SARS CoV-2 MPro overexpressed in HEK293T cells pretreated for 2 hrs followed by viral protein transfection measured after 24 hrs by Western blot analysis. The following applies: time 26.0 hrs. The essentials: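 293T cells pretreated 2 h, then transfected with FLAG-nsp4-Mpro plasmid and kept 24 h with compound. Western blot with anti-Mpro antibody reads cleavage: release of ~34 kDa mature Mpro versus the uncleaved upper band.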

Assay [4] concerns the target T1, von Hippel-Lindau disease tumor suppressor-SARS-Cov-2 polyprotein (Severe acute respiratory syndrome coronavirus 2). Nature of the assay: PROTAC activity at human VHL/FLAG-nsp4-tagged SARS CoV-2 MPro overexpressed in HEK293T cells assessed as protein degradation at 25 uM pretreated for 2 hrs followed by viral protein transfection measured after 24 hrs by Western blot analysis relative to control. The following applies: time 26.0 hrs. The method, boiled down:
as §1

In assay [5] the target is von Hippel-Lindau disease tumor suppressor-SARS-Cov-2 polyprotein (Severe acute respiratory syndrome coronavirus 2, UniProt P40337+P0DTD1). Nature of the assay: (§2) PROTAC activity at human VHL/FLAG-nsp4-tagged SARS CoV-2 MPro overexpressed in HEK293T cells assessed as protein degradation pretreated for 2 hrs followed by viral protein transfection measured after 24 hrs by Western blot analysis. The essentials: as §1
von Hippel-Lindau disease tumor suppressor-SARS-Cov-2 polyprotein, sequence (P40337 whole entry, other chains not shown): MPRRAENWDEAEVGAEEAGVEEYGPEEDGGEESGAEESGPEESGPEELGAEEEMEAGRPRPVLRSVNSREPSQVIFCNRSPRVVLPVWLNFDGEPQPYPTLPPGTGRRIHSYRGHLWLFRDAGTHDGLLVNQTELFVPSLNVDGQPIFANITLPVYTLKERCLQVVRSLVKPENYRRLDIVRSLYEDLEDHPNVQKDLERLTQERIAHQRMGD

Assay [6] addresses Replicase polyprotein 1ab (Severe acute respiratory syndrome coronavirus 2) (UniProt P0DTD1). Nature of the assay: Effect on catalytic activity of FLAG-nsp4-tagged SARS CoV-2 MPro overexpressed in HEK293T cells by FRET assay.
Assay [7] addresses T1, von Hippel-Lindau disease tumor suppressor-SARS-Cov-2 polyprotein (Severe acute respiratory syndrome coronavirus 2). The description is as §2. The following applies: time 26.0 hrs. The essentials: as §1

Each structure is given as a SMILES string. Active and inactive are the calls of the source. The rule behind the calls is not given here.

T1 sequence (P40337 whole entry, looked up, other chains not shown): as the sequence (P40337 whole entry, other chains not shown) above

Regarding `COc1ccc2c(c1)c(CC(=O)NCCN1CCN(C(=O)CCC(=O)N[C@H](C(=O)N3C[C@@H](O)C[C@H]3C(=O)N[C@@H](C)c3ccc(-c4scnc4C)cc3)C(C)(C)C)CC1)c(C)n2C(=O)c1ccc(Cl)cc1`, in assay [1], the result was inactive.
Turning to `COc1ccc2c(c1)c(CC(=O)NCCN1CCN(C(=O)CCC(=O)N[C@H](C(=O)N3C[C@H](O)C[C@H]3C(=O)N[C@@H](C)c3ccc(-c4scnc4C)cc3)C(C)(C)C)CC1)c(C)n2C(=O)c1ccc(Cl)cc1`, the result in assay [2], in assay [3] and in assay [6] was inactive. In addition, the Activity in assay [4] was determined as 67%. Besides, the DC50 in assay [5] amounted to 18.1 µM.
`COc1ccc2c(c1)c(CC(=O)NCCCCCCC(=O)N[C@H](C(=O)N1C[C@H](O)C[C@H]1C(=O)N[C@@H](C)c1ccc(-c3scnc3C)cc1)C(C)(C)C)c(C)n2C(=O)c1ccc(Cl)cc1`: the result in assay [3] and in assay [6] was inactive. Moreover, the Activity entry in assay [7] was “Dose-Dependent Effect”.
Consider `COc1ccc2c(c1)c(CC(=O)N1CCN(CC(=O)N[C@H](C(=O)N3C[C@H](O)C[C@H]3C(=O)N[C@@H](C)c3ccc(-c4scnc4C)cc3)C(C)(C)C)CC1)c(C)n2C(=O)c1ccc(Cl)cc1`, for which the outcome in assay [2], in assay [3] and in assay [6] was inactive. The Activity in assay [4] was 72%. In addition, the 50% degradation concentration (DC50) in assay [5] came out at 7.3 µM.
